Assay outcomes from PubChem.
SENP6 block – SENP6 protease inhibitors, primary screen, biochemical, luminescence, uHTS; AID 2599, 2010; Recombinant SENP6 catalytic domain, aminoluciferin luminescence; 330,000 compounds, 1.8% hits; Sentrin-specific protease 6 (Homo sapiens), Q9GZR1; inhibition, % at 10 µM;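 active means inhibition above about 50% at the single tested dose, limit read from the data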;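 further: plate controls were DMSO wells with enzyme for no effect and DMSO wells lacking enzyme for full effect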
SENP1 inh – human SENP1 catalytic domain inhibitors, primary screen, biochemical, FRET, uHTS; AID 624204, 2012; 360,000 compounds, 0.21% hits; Sentrin-specific protease 1 (Homo sapiens), Q9P0U3; recombinant SENP1 catalytic domain, CyPet-SUMO1-YPet FRET cleavage; inhibition, % at 10 µM;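 active means inhibition at least 30% at 10 µM, raw YFP signal under a set limit, fluorescence ratio 0.5 to 1.5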;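 further: 0% = enzyme with DMSO and 100% = no enzyme wells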
Target sequence (Q9P0U3 419-644 limits assumed): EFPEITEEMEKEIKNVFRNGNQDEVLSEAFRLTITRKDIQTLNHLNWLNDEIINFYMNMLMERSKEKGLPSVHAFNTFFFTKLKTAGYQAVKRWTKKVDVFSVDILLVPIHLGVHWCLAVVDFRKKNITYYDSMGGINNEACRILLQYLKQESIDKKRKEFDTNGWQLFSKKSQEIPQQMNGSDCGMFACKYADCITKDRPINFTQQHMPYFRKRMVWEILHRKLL
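Compound: 10 µM single point, 0.5% DMSO; Test system: hSENP1 catalytic domain, recombinant; Timing: 50 min reaction at room temperature; Technique: FRET, CFP and YFP emission; Control set: no-enzyme wells low, DMSO-plus-enzyme wells high control.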
UCH37 DUB inh – inhibitors of human UCH37 deubiquitinase, primary screen, biochemical, Ub-AMC cleavage, fluorescence. Ubiquitin carboxyl-terminal hydrolase isozyme L5 (Homo sapiens), Q9Y5K5. 330,000 compounds, 0.33% hits. AID 588478, 2011. inhibition, % (concentration not given with the values). purified proteasome/UCH37;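 active means mean inhibition over replicate wells above about 20%, limit read from the data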;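 further: 0% = compound-free wells with enzyme and 100% = wells lacking proteasome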
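Material: human UCH37 enzyme supplied as purified proteasome complex / Amount: 0.15 nM proteasome as dispensed / Buffer or medium: pH 7.4 Tris-HCl (50 mM) with ovalbumin, ATP-MgCl2, DTT / Times: preincubation 30 min, reaction 25 min, room temperature / Technique: AMC fluorescence from Ub-AMC cleavage, excitation 355 nm, emission 460 nm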
SENP8 block-1 – human SENP8 protease inhibitors, primary screen, biochemical, fluorescence, Nedd8 protein substrate, uHTS | Sentrin-specific protease 8 (Homo sapiens), Q96LD8 | recombinant SENP8 | inhibition, % at 20 µM | 360,000 compounds, 0.64% hits | AID 602440, 2012; in the data active means inhibition mostly above about 40%, no sharp cut-off; inactive means mostly below about 27%
Target sequence (Q96LD8 whole entry, looked up): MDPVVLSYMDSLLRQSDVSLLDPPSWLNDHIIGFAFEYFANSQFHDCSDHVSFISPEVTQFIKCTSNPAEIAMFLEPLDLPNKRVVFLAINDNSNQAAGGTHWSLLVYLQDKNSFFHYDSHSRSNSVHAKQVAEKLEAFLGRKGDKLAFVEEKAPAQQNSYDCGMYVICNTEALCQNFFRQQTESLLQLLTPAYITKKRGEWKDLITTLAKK
SENP7 block – SENP7 protease inhibitors, primary screen, biochemical, luminescence, uHTS; Sentrin-specific protease 7 (Homo sapiens), Q9BQF6; recombinant SENP7, Z-RLRGG-aminoluciferin luminescence, 40 min; inhibition, % at 5 µM; 330,000 compounds, 1.5% hits; AID 434973, 2010;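 active means inhibition above about 50% at the single test dose, limit read from the data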;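 further: plate controls were DMSO with enzyme for no effect and no enzyme buffer wells for full effect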
SENP8 block-2 – SENP8 protease inhibitors, primary screen, biochemical, luminescence. Sentrin-specific protease 8 (Homo sapiens), Q96LD8. purified SENP8, Z-RLRGG-aminoluciferin cleavage. inhibition, % at 10 µM. 330,000 compounds, 1.2% hits. AID 2540, 2010; in the data active means inhibition above about 50%
SENP8 conf – SENP8 protease inhibitors, retest, confirmation, biochemical, luminescence, single concentration. shares compounds with SENP7 block. Recombinant SENP8, Z-RLRGG-aminoluciferin luminescence, 60 min. inhibition, % at 12.5 µM. 6,200 compounds, 40% hits. AID 488912, 2010;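 active means mean inhibition across replicates above about 50%, limit read from the data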
SENP6 confirm – SENP6 protease inhibitors, confirmation, biochemical, luminescence, single concentration | shares compounds with SENP7 block | recombinant SENP6, Z-RLRGG-aminoluciferin luminescence | inhibition, % at 12.5 µM | 6,200 compounds, 58% hits
SENP7 conf – SENP7 protease inhibitors, retest, confirmation, biochemical, luminescence, single concentration | shares compounds with SENP7 block | recombinant SENP7, Z-RLRGG-aminoluciferin luminescence, 40 min | inhibition, % at 12.5 µM | 6,200 compounds, 69% hits | AID 488917, 2010
Casp3 SENP sel – caspase-3 protease inhibitors, confirmation, selectivity assay for SENP inhibitor project, biochemical, single concentration; shares compounds with SENP7 block; purified caspase-3, Z-DEVD-aminoluciferin luminescence, 60 min; inhibition, % at 12.5 µM; 6,200 compounds, 60% hits;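 active means mean inhibition above about 50%, limit read from the data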;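 further: plate controls were enzyme with DMSO for no effect and wells without caspase-3 for full effect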
Target sequence (P42574 28-227 limits assumed): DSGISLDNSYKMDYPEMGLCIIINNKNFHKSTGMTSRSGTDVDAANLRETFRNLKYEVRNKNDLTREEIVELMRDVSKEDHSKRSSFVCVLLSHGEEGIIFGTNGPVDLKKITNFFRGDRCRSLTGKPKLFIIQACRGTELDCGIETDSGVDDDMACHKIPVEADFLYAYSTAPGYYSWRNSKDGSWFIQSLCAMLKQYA
SENP luc ctr – interferes with luciferase luminescence in SENP counter-screen; Pre-incubated SENP8/Z-RLRGG-aminoluciferin, luciferase luminescence interference; inhibition, % at 12.5 µM; shares compounds with SENP7 block; 6,200 compounds, 39% hits; AID 488919;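 active means mean inhibition above about 50% when retested at one dose, limit read from the data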;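 further: plate controls were DMSO wells with completed reaction for no effect and substrate without enzyme for full effect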
Starred values were filed as active, the others as inactive. Shown are actives, neighbours in structure and some others; about 2.6% of the full set was active somewhere.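 How the source made its calls, unless noted: active means mean inhibition above about 50% in the one-dose retest (limit read from the data); inactive means the rest.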

What do the screens show for `Cc1ccc(-c2cc(-c3ccccc3C)[nH]n2)c(O)c1`?
SENP6 block: 39; SENP1 inh: 1; UCH37 DUB inh: -1; SENP8 block-1: 12; SENP7 block: 43; SENP8 block-2: 30

Results for CC(=NNc1ccc(Cl)c(C(=O)O)c1)c1cccc([N+](=O)[O-])c1 ?
UCH37 DUB inh: 12

How did Cc1ccccc1NCC(=O)NN=Cc1c[nH]c2ccccc12 do in these assays?
UCH37 DUB inh: 4

What do the screens show for `COCCn1c(C)cc(C2=NNC(=NC3CC3)SC2)c1C`?
SENP6 block: 75*; SENP1 inh: 0; UCH37 DUB inh: 11; SENP8 block-1: 5; SENP7 block: 7; SENP8 block-2: 82*; SENP8 conf: 95*; SENP6 confirm: 96*; SENP7 conf: 101*; Casp3 SENP sel: 98*; SENP luc ctr: 68*

What do the screens show for `CCOC(=O)c1sc(NC(=O)Nc2ccccc2)cc1C`?
SENP6 block: 98*; SENP1 inh: 2; UCH37 DUB inh: -1; SENP8 block-1: -79; SENP7 block: 89*; SENP8 block-2: 81*; SENP8 conf: 91*; SENP6 confirm: 91*; SENP7 conf: 98*; Casp3 SENP sel: 68*; SENP luc ctr: 72*

Results for COc1ccc(/C=C2/CCc3ccccc3C2=O)cc1OC ?
SENP6 block: 59*; SENP1 inh: -14; UCH37 DUB inh: 4; SENP8 block-1: -12; SENP7 block: 40; SENP8 block-2: -2; SENP8 conf: 65*; SENP6 confirm: 63*; SENP7 conf: 60*; Casp3 SENP sel: 28; SENP luc ctr: 43

How did CC(C)N1CCC(=NNc2ccc(S(=O)(=O)N3CCOCC3)cc2[N+](=O)[O-])CC1 do in these assays?
SENP6 block: 14; SENP1 inh: -14; UCH37 DUB inh: 6; SENP8 block-1: 15; SENP7 block: 3; SENP8 block-2: -1

What do the screens show for `CC1CCN(C(=O)c2ccc(-c3ccccc3Cl)o2)CC1`?
SENP6 block: 72*; SENP1 inh: -1; UCH37 DUB inh: 1; SENP8 block-1: 6; SENP7 block: 42; SENP8 block-2: 49; SENP8 conf: 66*; SENP6 confirm: 66*; SENP7 conf: 82*; Casp3 SENP sel: 51*; SENP luc ctr: 65*

How did COc1ccc(-c2cc(C(=O)NN=C(C)c3cccnc3)c3ccccc3n2)cc1 do in these assays?
UCH37 DUB inh: -48

How did O=S(=O)(Nc1ccc(O)c2ccccc12)c1cccs1 do in these assays?
SENP6 block: 63*; SENP1 inh: 1; UCH37 DUB inh: 2; SENP8 block-1: 20; SENP7 block: 19; SENP8 block-2: 30; SENP8 conf: 13; SENP6 confirm: 12; SENP7 conf: -6; Casp3 SENP sel: -2; SENP luc ctr: -1

How did Cc1ccc(NC(=O)c2ccc3c(c2)OCO3)cc1Cl do in these assays?
SENP6 block: 69*; SENP1 inh: 0; UCH37 DUB inh: 1; SENP8 block-1: 12; SENP7 block: 63*; SENP8 block-2: 40; SENP8 conf: 14; SENP6 confirm: 50*; SENP7 conf: 88*; Casp3 SENP sel: 49; SENP luc ctr: 10

Results for CC1CCCC(NC(=O)COC(=O)c2ccc([N+](=O)[O-])o2)C1C (centres undefined) ?
SENP6 block: 7; SENP1 inh: -8; UCH37 DUB inh: 13; SENP8 block-1: 34; SENP7 block: 12; SENP8 block-2: 5

What do the screens show for `CC(=O)c1ccc(NC(=O)/C(Cl)=C/c2ccccc2)cc1`?
SENP6 block: 67*; SENP1 inh: 3; UCH37 DUB inh: 7; SENP8 block-1: 6; SENP7 block: 85*; SENP8 block-2: 45; SENP8 conf: 13; SENP6 confirm: 19; SENP7 conf: 23; Casp3 SENP sel: 20; SENP luc ctr: 8

What do the screens show for `C=CCc1ccccc1OCC(=O)NN=Cc1ccc(OC(C)=O)cc1OC(C)=O`?
UCH37 DUB inh: -23

Results for COc1cccc(NC(=O)c2ccc3c(c2)CCCC3)c1 ?
SENP6 block: 98*; SENP1 inh: -3; UCH37 DUB inh: 4; SENP8 block-1: 4; SENP7 block: 100*; SENP8 block-2: 96*; SENP8 conf: 98*; SENP6 confirm: 99*; SENP7 conf: 102*; Casp3 SENP sel: 97*; SENP luc ctr: 94*

How did CC(=NNC(=O)C1CCCC1)c1ccc(C(C)C)cc1 do in these assays?
UCH37 DUB inh: 3

What do the screens show for `O=C(O)c1cccc(-c2noc(-c3cccc(Cl)c3)n2)c1`?
SENP6 block: 99*; SENP1 inh: 1; UCH37 DUB inh: 1; SENP8 block-1: 10; SENP7 block: 101*; SENP8 block-2: 98*; SENP8 conf: 99*; SENP6 confirm: 100*; SENP7 conf: 103*; Casp3 SENP sel: 98*; SENP luc ctr: 96*

What do the screens show for `OCCCCNc1cccc2ccccc12`?
SENP6 block: 63*; SENP1 inh: -7; UCH37 DUB inh: inactive; SENP8 block-1: -309; SENP7 block: -6; SENP8 block-2: 45; SENP8 conf: 2; SENP6 confirm: 20; SENP7 conf: 3; Casp3 SENP sel: -1; SENP luc ctr: -4

How did O=Cc1ccc(OCc2ccc3c(c2)OCO3)cc1 do in these assays?
SENP6 block: 77*; SENP1 inh: -1; UCH37 DUB inh: 2; SENP8 block-1: 32; SENP7 block: 71*; SENP8 block-2: 62*; SENP8 conf: 73*; SENP6 confirm: 73*; SENP7 conf: 92*; Casp3 SENP sel: 81*; SENP luc ctr: 83*
